Broadly, the IC50 is the concentration at which inhibition is half-maximal. A word on the AUC(0-inf): it is the area under the concentration-time curve extrapolated to infinity. Read a high AUC(0-inf) as more exposure. For orientation: inhibition means the drop in the measured response relative to a control, in per cent.

Results on one molecule are retold here after ChEMBL document CHEMBL5661979, “Pharmacological inhibition of BMK1 suppresses tumor growth through promyelocytic leukemia protein” (Cancer Cell, 2010).

One data set has as its target IKK epsilon/TBK1 (Homo sapiens, UniProt Q14164+Q9UHD2). Briefly: Inhibition of IKKE/TBK1 in human HeLa cells lysate pre incubated for 15 mins followed by ADP acyl phosphate probe addition and measured after 10 mins by LC-MS/MS analysis. The class given is subcellular.
Data set [1] is described as follows: AUCinfinity in Sprague-Dawley rat at 2 mg/kg, po measured up to 8 hrs by LC-MS/MS analysis. It counts as ADME, organism-based. Conditions: in vivo. The method in brief:
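Sprague-Dawley rats given one intravenous dose or one oral dose of 2 mg/kg. Plasma drug concentrations were followed over time, with samples taken out to 8 hr after dosing. PK parameters (clearance, volume of distribution, half-life, oral bioavailability, Cmax) were calculated from these concentration–time data.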

The target of data set [2] is T1, Serine/threonine-protein kinase Nek9 (Homo sapiens) (UniProt Q8TD19).
T1 sequence (whole entry): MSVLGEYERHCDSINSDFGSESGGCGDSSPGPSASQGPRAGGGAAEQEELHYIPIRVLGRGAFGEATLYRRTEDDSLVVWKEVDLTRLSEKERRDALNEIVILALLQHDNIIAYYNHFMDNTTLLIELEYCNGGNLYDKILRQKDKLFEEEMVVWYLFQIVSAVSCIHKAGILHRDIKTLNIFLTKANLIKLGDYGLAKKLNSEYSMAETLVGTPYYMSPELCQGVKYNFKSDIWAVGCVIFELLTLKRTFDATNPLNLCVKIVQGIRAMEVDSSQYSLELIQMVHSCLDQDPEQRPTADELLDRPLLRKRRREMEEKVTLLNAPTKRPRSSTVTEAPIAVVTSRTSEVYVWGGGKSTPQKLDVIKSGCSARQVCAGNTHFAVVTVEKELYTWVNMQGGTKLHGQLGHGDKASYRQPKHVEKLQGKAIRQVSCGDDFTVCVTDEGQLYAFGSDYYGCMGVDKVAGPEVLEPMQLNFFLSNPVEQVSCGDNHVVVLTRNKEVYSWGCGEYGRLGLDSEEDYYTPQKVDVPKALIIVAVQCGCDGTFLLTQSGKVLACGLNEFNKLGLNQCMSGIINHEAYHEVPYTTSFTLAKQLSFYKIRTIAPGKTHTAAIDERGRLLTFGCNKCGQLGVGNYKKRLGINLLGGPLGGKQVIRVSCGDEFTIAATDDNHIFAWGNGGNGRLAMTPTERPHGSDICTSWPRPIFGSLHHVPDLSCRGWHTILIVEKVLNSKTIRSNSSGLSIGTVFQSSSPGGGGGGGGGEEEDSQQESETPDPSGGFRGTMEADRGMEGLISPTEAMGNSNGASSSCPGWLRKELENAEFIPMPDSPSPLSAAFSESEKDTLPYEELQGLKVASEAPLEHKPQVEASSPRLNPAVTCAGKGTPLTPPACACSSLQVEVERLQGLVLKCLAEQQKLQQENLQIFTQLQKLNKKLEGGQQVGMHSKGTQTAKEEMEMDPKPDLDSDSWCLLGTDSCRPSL
Briefly: Inhibition of NEK9 in human HeLa cells lysate at 10 uM pre incubated for 15 mins followed by ATP acyl phosphate probe addition and measured after 10 mins by LC-MS/MS analysis relative to control. The class given is subcellular. Conditions: time 25.0 min.

For data set [3], the target named is T2, Mitogen-activated protein kinase kinase kinase kinase 2 (Homo sapiens) (UniProt Q12851).
T2 sequence (whole entry): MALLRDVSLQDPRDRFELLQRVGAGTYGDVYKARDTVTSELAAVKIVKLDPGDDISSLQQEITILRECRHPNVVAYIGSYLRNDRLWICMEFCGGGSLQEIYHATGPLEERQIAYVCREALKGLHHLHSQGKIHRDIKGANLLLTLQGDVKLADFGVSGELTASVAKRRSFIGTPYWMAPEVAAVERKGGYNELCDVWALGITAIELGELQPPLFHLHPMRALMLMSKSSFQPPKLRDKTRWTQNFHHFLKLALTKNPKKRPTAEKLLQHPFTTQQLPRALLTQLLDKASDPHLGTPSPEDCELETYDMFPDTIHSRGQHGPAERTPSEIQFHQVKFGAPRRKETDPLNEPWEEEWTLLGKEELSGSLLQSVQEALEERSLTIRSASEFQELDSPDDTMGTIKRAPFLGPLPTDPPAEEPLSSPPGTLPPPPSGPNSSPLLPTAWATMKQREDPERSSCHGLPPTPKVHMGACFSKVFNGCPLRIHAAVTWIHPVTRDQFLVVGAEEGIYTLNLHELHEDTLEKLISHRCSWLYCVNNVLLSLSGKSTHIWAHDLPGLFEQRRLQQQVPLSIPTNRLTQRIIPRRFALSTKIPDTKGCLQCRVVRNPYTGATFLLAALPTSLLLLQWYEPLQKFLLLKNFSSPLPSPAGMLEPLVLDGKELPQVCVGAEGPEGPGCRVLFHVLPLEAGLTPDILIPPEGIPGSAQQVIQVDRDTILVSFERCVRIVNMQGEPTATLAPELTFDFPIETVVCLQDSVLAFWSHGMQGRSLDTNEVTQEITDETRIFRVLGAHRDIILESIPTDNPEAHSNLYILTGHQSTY
Nature of the data set: Inhibition of GCK in human HeLa cells lysate at 50 uM pre incubated for 15 mins followed by ADP acyl phosphate probe addition and measured after 10 mins by LC-MS/MS analysis relative to control. Conditions: time 25.0 min. It counts as subcellular.

Data set [4] concerns the target Mitogen-activated protein kinase kinase kinase 2 (Homo sapiens) (UniProt Q9Y2U5). Nature of the data set: Inhibition of MAP3K2 in human HeLa cells lysate at 50 uM pre incubated for 15 mins followed by ADP acyl phosphate probe addition and measured after 10 mins by LC-MS/MS analysis relative to control. The class given is subcellular. Conditions: time 25.0 min.
For data set [5], the target named is Dual specificity protein kinase TTK (Homo sapiens) (UniProt P33981). Nature of the data set: Inhibition of TTK (unknown origin) assessed as remaining activity at 10 uM by ATP-competition binding assay relative to control.
Data set [6] concerns the target Mitogen-activated protein kinase kinase kinase 11 (Homo sapiens, UniProt Q16584). Briefly: Inhibition of MLK3 in human HeLa cells lysate at 2 uM pre incubated for 15 mins followed by ATP acyl phosphate probe addition and measured after 10 mins by LC-MS/MS analysis relative to control. The class given is subcellular. Conditions: time 25.0 min.
The next data set has as its target PKC alpha and beta-2 (Homo sapiens, UniProt P17252+P05771). Nature of the data set: Inhibition of PKCalpha/beta in human HeLa cells lysate at 50 uM pre incubated for 15 mins followed by ATP acyl phosphate probe addition and measured after 10 mins by LC-MS/MS analysis relative to control. The class given is subcellular. Conditions: time 25.0 min.
The target of data set [7] is STE20-like serine/threonine-protein kinase (Homo sapiens, UniProt Q9H2G2). Nature of the data set: Inhibition of SLK in human HeLa cells lysate at 2 uM pre incubated for 15 mins followed by ADP acyl phosphate probe addition and measured after 10 mins by LC-MS/MS analysis relative to control. Conditions: time 25.0 min. The class given is subcellular.
For data set [8], the target named is ALK tyrosine kinase receptor (Homo sapiens) (UniProt Q9UM73). Briefly: Inhibition of ALK (unknown origin) assessed as remaining activity at 10 uM by ATP-competition binding assay relative to control.
Data set [9] deals with IKK epsilon/TBK1 (Homo sapiens) (UniProt Q14164+Q9UHD2). Nature of the data set: Inhibition of IKKE/TBK1 in human HeLa cells lysate at 2 uM pre incubated for 15 mins followed by ADP acyl phosphate probe addition and measured after 10 mins by LC-MS/MS analysis relative to control. Conditions: time 25.0 min. It counts as subcellular.

Molecules are shown by their SMILES. Some results are limits rather than exact numbers.

Sequence of PKC alpha and beta-2 (P05771 whole entry, looked up): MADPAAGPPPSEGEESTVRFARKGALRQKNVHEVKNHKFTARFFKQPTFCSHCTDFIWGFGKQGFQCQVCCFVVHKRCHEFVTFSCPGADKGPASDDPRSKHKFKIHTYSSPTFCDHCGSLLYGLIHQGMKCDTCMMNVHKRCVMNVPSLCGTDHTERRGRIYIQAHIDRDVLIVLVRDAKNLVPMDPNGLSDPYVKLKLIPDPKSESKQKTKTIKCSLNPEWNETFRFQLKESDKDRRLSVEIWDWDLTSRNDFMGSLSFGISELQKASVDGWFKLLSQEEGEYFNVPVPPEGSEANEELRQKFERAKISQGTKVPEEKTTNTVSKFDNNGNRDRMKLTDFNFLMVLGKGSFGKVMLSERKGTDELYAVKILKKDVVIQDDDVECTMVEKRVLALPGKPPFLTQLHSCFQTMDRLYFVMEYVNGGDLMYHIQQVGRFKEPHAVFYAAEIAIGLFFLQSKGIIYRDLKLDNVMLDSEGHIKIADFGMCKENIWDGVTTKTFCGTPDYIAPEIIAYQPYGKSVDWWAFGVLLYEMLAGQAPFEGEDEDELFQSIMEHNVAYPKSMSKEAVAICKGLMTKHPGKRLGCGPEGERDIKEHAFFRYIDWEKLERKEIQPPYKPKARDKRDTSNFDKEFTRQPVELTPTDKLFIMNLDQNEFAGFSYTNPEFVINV
Sequence of IKK epsilon/TBK1 (Q14164 whole entry): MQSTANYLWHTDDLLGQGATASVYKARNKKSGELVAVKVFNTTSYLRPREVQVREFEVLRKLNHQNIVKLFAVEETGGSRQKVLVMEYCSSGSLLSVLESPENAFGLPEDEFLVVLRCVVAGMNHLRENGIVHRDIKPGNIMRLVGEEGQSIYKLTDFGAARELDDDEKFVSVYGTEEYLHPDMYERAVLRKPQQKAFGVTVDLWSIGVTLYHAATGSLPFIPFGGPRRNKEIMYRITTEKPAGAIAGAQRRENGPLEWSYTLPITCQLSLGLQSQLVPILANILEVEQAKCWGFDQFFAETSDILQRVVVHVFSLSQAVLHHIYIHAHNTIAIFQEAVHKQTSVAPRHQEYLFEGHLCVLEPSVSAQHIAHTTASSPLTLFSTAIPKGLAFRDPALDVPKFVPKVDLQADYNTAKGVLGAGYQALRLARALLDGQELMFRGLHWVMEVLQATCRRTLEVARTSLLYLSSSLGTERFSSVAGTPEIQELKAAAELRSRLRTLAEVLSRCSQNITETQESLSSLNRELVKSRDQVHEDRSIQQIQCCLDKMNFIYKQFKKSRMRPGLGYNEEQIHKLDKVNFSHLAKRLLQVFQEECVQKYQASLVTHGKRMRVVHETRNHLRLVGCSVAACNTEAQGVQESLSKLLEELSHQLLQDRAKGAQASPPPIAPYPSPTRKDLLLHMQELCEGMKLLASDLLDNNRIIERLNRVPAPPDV
Sequence of IKK epsilon/TBK1 (Q9UHD2 whole entry): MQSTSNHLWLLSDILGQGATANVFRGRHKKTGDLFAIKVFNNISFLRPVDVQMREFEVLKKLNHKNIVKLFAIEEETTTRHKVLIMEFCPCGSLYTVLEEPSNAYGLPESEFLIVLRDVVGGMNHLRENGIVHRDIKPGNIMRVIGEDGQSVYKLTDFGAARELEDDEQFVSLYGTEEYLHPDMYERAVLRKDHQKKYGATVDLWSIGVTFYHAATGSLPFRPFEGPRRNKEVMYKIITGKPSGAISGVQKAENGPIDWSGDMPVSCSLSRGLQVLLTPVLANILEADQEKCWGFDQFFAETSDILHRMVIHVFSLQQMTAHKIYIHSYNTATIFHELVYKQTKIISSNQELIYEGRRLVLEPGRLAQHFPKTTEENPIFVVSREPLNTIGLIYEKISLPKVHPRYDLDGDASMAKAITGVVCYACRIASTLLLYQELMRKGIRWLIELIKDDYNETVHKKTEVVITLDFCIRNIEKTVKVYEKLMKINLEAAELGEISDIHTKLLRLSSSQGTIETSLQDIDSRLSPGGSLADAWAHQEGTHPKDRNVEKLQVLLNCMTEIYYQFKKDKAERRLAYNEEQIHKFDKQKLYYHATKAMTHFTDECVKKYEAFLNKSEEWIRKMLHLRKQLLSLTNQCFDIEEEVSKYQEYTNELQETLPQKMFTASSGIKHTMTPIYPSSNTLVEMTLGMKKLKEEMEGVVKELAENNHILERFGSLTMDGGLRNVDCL
Sequence of Dual specificity protein kinase TTK (Homo sapiens) (P33981 whole entry): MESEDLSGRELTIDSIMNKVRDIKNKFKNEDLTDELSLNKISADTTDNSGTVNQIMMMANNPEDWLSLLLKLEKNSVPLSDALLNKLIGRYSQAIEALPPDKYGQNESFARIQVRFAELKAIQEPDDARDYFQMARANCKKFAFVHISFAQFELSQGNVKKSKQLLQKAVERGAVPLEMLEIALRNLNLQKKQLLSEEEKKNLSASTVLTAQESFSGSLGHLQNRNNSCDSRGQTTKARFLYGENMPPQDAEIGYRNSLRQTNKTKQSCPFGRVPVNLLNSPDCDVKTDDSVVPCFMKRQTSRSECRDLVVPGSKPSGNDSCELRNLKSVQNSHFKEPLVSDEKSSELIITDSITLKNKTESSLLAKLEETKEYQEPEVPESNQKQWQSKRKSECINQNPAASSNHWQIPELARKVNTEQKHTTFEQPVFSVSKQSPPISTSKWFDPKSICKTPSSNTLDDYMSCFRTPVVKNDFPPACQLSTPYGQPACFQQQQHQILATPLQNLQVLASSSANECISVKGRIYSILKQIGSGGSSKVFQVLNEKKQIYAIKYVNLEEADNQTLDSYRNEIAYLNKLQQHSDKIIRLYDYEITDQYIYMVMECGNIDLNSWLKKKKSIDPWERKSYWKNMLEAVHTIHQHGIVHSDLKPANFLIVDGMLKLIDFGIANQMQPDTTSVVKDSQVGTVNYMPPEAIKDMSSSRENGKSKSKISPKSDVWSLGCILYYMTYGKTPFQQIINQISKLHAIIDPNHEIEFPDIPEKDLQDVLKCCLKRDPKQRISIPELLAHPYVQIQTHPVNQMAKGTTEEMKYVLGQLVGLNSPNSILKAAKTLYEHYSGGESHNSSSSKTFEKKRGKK
Sequence of Mitogen-activated protein kinase kinase kinase 2 (Homo sapiens) (Q9Y2U5 whole entry): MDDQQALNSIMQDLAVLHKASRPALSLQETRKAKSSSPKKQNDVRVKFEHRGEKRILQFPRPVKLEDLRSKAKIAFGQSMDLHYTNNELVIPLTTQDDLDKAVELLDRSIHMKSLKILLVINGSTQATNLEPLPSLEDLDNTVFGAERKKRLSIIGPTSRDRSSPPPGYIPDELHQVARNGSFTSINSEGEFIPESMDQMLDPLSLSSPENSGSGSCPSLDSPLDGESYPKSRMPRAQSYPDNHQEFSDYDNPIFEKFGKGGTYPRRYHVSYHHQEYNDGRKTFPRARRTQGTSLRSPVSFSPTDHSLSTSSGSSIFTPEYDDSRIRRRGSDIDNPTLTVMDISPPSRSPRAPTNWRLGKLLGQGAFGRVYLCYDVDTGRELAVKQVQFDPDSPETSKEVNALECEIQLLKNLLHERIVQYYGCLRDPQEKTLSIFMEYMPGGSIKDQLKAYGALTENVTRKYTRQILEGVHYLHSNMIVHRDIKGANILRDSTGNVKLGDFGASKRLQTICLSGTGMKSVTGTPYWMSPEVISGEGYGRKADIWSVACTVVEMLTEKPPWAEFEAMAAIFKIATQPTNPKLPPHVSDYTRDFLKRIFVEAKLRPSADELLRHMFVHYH

The molecule `CCOc1cc(N2CCC(O)CC2)ccc1Nc1ncc2c(n1)N(C)c1ccccc1C(=O)N2C` showed an IC50 at IKK epsilon/TBK1 of over 50 µM. The molecule further displayed an AUC(0-inf) in data set [1] of 1.9 µM·h. The inhibition was -7.3% in data set [2]; 34.5% in data set [3]; 3.7% in [4]; 5.3% in data set [6]; 14.4% on PKC alpha and beta-2; 13.3% in data set [7]. For the same molecule, the inhibition in data set [9] is -2.6%. Moreover, the Activity in [5] was found to be 19%; in data set [8], 29%.
